According to the RNAGym collection of RNA variant scans (doi:10.1126/science.aae0568):
Fewer inactive variants are shown than the library holds.

B1: tRNA (parent)
chain: GUUCCGUUGGCGUAAUGGUAACGCGUCUCCCUCCUAAGGAGAAGACUGCGGGUUCGAGUCCCGUACGGAACG

Variants of: B1
Assay: yeast fitness relative to wild type (ratio to wild type); higher = fitter; tRNA-Arg(CCU), competitive growth, 37 C, YPD
In short: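 Gene amplicons from the start population and from each of six end populations were read by 100-nucleotide paired-end sequencing. Those end populations came from pooled Saccharomyces cerevisiae strains carrying tRNA-Arg(CCU) gene variants at the native locus, competed in YPD at 37°C for 24 hours. Fitness relative to wild type was worked out from changes in genotype frequencies. Genotypes needed ≥ 100 starting reads, and estimates < 0.5 were set to 0.5.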

Variant | yeast fitness
U28A U47C | 0.858
U28A U47G | 0.535
U28A U59A | 0.633
U28A U59C | 0.647
U28C | 0.981
U28C A36G | 0.989
U28C A36G G41A A42C | ≤ 0.5
U28C A37C | 0.786
U28C A37C A40U A65U | ≤ 0.5
U28C A37C A40U G50A C60G | ≤ 0.5
U28C A37C A40U G63A A70C | ≤ 0.5
U28C A37C A70C | ≤ 0.5
U28C A37G | 0.724
U28C A40C C66G | 0.733
U28C A40G | 0.807
U28C A40G A70C | 0.576
U28C A40G G51C A65U | 0.545
U28C A42C U54G | ≤ 0.5
U28C A42G A65G | 0.598
U28C A42U | 0.816
U28C A43C G44C | ≤ 0.5
U28C A43C G44C C61A | 0.548
U28C A43U G48C C60G | ≤ 0.5
U28C A45G | 0.948

Variant | yeast fitness
U28C A45G C66U | 0.72
U28C A45U A70U | 0.773
U28C A57U | 0.823
U28C A65C | 0.85
U28C A69U | 0.893
U28C A70G | 0.92
U28C C29A C31G C55A G58A | ≤ 0.5
U28C C29G A43U C49U U54G C66A | ≤ 0.5
U28C C29G C33A G68C | ≤ 0.5
U28C C29G C49U | ≤ 0.5
U28C C29U | 0.806
U28C C29U A45C | 0.545
U28C C29U G63C A65U | ≤ 0.5
U28C C30A C49U | ≤ 0.5
U28C C30G | 0.667
U28C C30G A45C C49U | ≤ 0.5
U28C C30G C49G | ≤ 0.5
U28C C30U | 0.767
U28C C30U A45C G58A G67U | ≤ 0.5
U28C C30U C49U | ≤ 0.5
U28C C30U U59C | ≤ 0.5
U28C C31A | 0.784
U28C C31A G41A G58C C66U | ≤ 0.5
U28C C31G | 0.907

Variant | yeast fitness
U28C C31U A36C G41C U47A | ≤ 0.5
U28C C31U A36G G63C | ≤ 0.5
U28C C31U G51A G63C | ≤ 0.5
U28C C33A A42C A45U | ≤ 0.5
U28C C33A A42C A45U G63C | ≤ 0.5
U28C C33A C49U C55G | ≤ 0.5
U28C C33G G38A A57G | ≤ 0.5
U28C C33U A37G G41A G52C | ≤ 0.5
U28C C33U C49G | ≤ 0.5
U28C C33U G41A A69U | ≤ 0.5
U28C C33U G41A G52C | ≤ 0.5
U28C C34A C49G G51C | ≤ 0.5
U28C C34G A40G A43G C46G C55U C66U | ≤ 0.5
U28C C34G A40G A43G C46G G52A C55U C66U | 0.547
U28C C34G G38C A45C | ≤ 0.5
U28C C46A C62A U64A | ≤ 0.5
U28C C46U | 0.911
U28C C46U G51C A70C | ≤ 0.5
U28C C49U G52A | 0.619
U28C C55A | 0.564
U28C C55A C61U G68A A70G | ≤ 0.5
U28C C55G C60A | ≤ 0.5
U28C C55U | 0.685
U28C C55U A57C | ≤ 0.5

Variant | yeast fitness
U28C C55U A70U | 0.61
U28C C55U C66G | ≤ 0.5
U28C C60U | 0.73
U28C C61A | 0.765
U28C C61G G67A | ≤ 0.5
U28C C61G G68C | ≤ 0.5
U28C C61U | 0.874
U28C C62G | 0.724
U28C C62U | 1.02
U28C C62U U64C | 0.7
U28C C66G | 0.72
U28C C66U | 0.907
U28C G38A A40C A45G G48A U59A C62U | 0.542
U28C G39U C49A C55U | ≤ 0.5
U28C G41A A57U C66G | ≤ 0.5
U28C G41A G52U | ≤ 0.5
U28C G41C C62A | ≤ 0.5
U28C G41C G63A | ≤ 0.5
U28C G44C | 0.935
U28C G48A | 0.866
U28C G48A C61G | 0.548
U28C G48C U53C | 0.553
U28C G51A | 0.773
U28C G51A C55U C66G | 0.553

Variant | yeast fitness
U28C G51A U59A A65C | ≤ 0.5
U28C G52A A69U | 0.592
U28C G52C U64A | ≤ 0.5
U28C G56A | 0.933
U28C G58A | 0.937
U28C G58U A65G G67A | ≤ 0.5
U28C G63A | 0.939
U28C G63C | 0.611
U28C G63C U64A C66G | ≤ 0.5
U28C G63U | 0.521
U28C G67A | 0.652
U28C G68A | 0.839
U28C U32A | 0.754
U28C U32C | 0.935
U28C U32C C34U A45U A70U | 0.584
U28C U32C C60A | ≤ 0.5
U28C U35C | 0.751
U28C U47A C61G G67C | ≤ 0.5
U28C U47C | 0.915
U28C U47C A70G | 0.743
U28C U47C G58A | 1.07
U28C U47C U59A C66A | ≤ 0.5
U28C U54C | 0.909
U28C U59C G67A | 0.532

Variant | yeast fitness
U28C U64A | 0.622
U28G | 0.957
U28G A36C G38C C49U | ≤ 0.5
U28G A36G A45G | 0.718
U28G A36G C66U | 0.582
U28G A36U C46U C61U | ≤ 0.5
U28G A37C C55U | ≤ 0.5
U28G A37C C55U A65U | ≤ 0.5
U28G A37G | 0.586
U28G A37G G50C | 0.528
U28G A40U A69C | 0.629
U28G A40U G56A | 1.02
U28G A42U | 0.71
U28G A43G G44A | ≤ 0.5
U28G A57C A65C | ≤ 0.5
U28G A57U A70U | 0.721
U28G C29A | ≤ 0.5
U28G C29A G41C A43U U47C C66G | ≤ 0.5
U28G C29A G56A | ≤ 0.5
U28G C29G | 0.608
U28G C30A | 0.645
U28G C30G A40C A42U | ≤ 0.5
U28G C30G C49U U64C | ≤ 0.5
U28G C30G U53A C61U | ≤ 0.5

Variant | yeast fitness
U28G C31G | 0.629
U28G C31G A57C C66U | ≤ 0.5
U28G C31G U59A C61G | ≤ 0.5
U28G C31U | 0.544
U28G C31U A69U | 0.524
U28G C31U A70U | 0.543
U28G C31U C49G | ≤ 0.5
U28G C31U C66U | ≤ 0.5
U28G C31U G68A | ≤ 0.5
U28G C33G A45C | 0.607
U28G C33G G68C | ≤ 0.5
U28G C34A | 0.568
U28G C34G A36G G44C C61G | ≤ 0.5
U28G C34G G44C C61G | 0.558
U28G C34G G44C U64G | ≤ 0.5
U28G C34U A45U | 0.52
U28G C34U G38A | ≤ 0.5
U28G C46U C60A | ≤ 0.5
U28G C55G | ≤ 0.5
U28G C55U G67C | ≤ 0.5
U28G C61G | 0.634
U28G C61U | 0.808
U28G C62U | 0.737
